# Results from ChEMBL document CHEMBL2417431, “Synthesis and evaluation of hetero- and homodimers of ribosome-targeting antibiotics: antimicrobial activity, in vitro inhibition of translation, and drug resistance” (J Med Chem, 2013).
# pIC50: −log10 of the molar value.
# Experiments:
# Staphylococcus aureus [1] = assay: Antibacterial activity against Staphylococcus aureus ATCC 29213 by double-dilution technique; assay type: functional
# Summary of the method: (§1)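 Double-dilution series of each compound against each strain, reported as MIC. Runs done in duplicate or triplicate.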
# Bacillus cereus = assay: Antibacterial activity against Bacillus cereus ATCC 11778 by double-dilution technique; assay type: functional
# Summary of the method: (§2)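 MIC measured against each bacterial strain using a double-dilution series of each compound. Every determination was run in duplicate or triplicate.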
# Haemophilus influenzae = assay: Antibacterial activity against Haemophilus influenzae ATCC 51907 by double-dilution technique; assay type: functional; summary of the method: as §2
# Escherichia coli [2] = assay: Inhibition of protein synthesis in Escherichia coli S30 extracts after 90 mins by coupled transcription/translation assay; assay type: functional; details: 1.5 h
# Summary of the method: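 E. coli extract coupled transcription/translation with luciferase reporter. Reactions with varying compound concentrations ran 90 min at 37 °C, were chilled on ice, then diluted in Tris-phosphate pH 7.8 buffer containing DTT, glycerol, Triton X-100 and BSA. Luminescence was read immediately after adding luciferase reagent. IC50 came from concentration-response fits of at least two independent experiments.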
# Bacillus anthracis = assay: Antibacterial activity against Bacillus anthracis 34F2 Sterne by double-dilution technique; assay type: functional; summary of the method: as §1
# Listeria monocytogenes = assay: Antibacterial activity against Listeria monocytogenes ATCC 19115 by double-dilution technique; assay type: functional; summary of the method: as §1
# Staphylococcus aureus [3] = assay: Antibacterial activity against Staphylococcus aureus expressing NorA by double-dilution technique; assay type: functional; summary of the method: as §1
# Bacillus subtilis [4] = assay: Antibacterial activity against Bacillus subtilis 168 harboring AAC(6')/APH(2'')-pRB374 by double-dilution technique; assay type: functional
# Escherichia coli [5] = assay: Antibacterial activity against Escherichia coli MC1061 by double-dilution technique; assay type: functional; summary of the method: as §1
# [6] = system: Staphylococcus epidermidis; assay: Antibacterial activity against biofilm negative Staphylococcus epidermidis ATCC 12228 by double-dilution technique; assay type: functional; summary of the method: as §2
# Bacillus subtilis [7] = assay: Antibacterial activity against Bacillus subtilis 168 by double-dilution technique; assay type: functional; summary of the method: as §1
# Streptococcus pyogenes = assay: Antibacterial activity against Streptococcus pyogenes Serotype M12 MGAS9429 by double-dilution technique; assay type: functional; summary of the method: as §2
# [8] = system: Mycolicibacterium smegmatis; assay: Antibacterial activity against Mycobacterium smegmatis str. MC2 155 by double-dilution technique; assay type: functional
# [9] = Drug metabolism assessed as aminoglycoside 2'-N-acetyltransferase Ic (unknown origin)-mediated conversion at 100 uM by micro plate reader analysis relative to tobramycin; assay type: ADME
# Summary of the method: (§3)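 Ellman assay: CoASH release coupled to DTNB (2 mM), read at 412 nm every 30 s for 1 h at 25 °C. Compound at 100 μM. Conditions by enzyme: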
# [10] = Drug metabolism assessed as aminoglycoside 3-N-acetyltransferase AAC(3)-IV (unknown origin)-mediated conversion at 100 uM by micro plate reader analysis relative to tobramycin; assay type: ADME; summary of the method: as §3
# [11] = Drug metabolism assessed as enhanced intracellular survival protein (unknown origin)-mediated conversion at 100 uM by micro plate reader analysis relative to tobramycin; assay type: ADME; summary of the method: as §3
SMILES,MIC (Staphylococcus aureus [1]),MIC (Bacillus cereus),MIC (Haemophilus influenzae),pIC50 (Escherichia coli [2]),MIC (Bacillus anthracis),MIC (Listeria monocytogenes),MIC (Staphylococcus aureus [3]),MIC (Bacillus subtilis [4]),MIC (Escherichia coli [5]),MIC [6],MIC (Bacillus subtilis [7]),MIC (Streptococcus pyogenes),MIC [8],fold change (FC) [9],fold change (FC) [10],fold change (FC) [11]
CCC[C@@H]1C[C@@H](C(=O)N[C@H]([C@H]2O[C@H](SC)[C@H](O)[C@@H](O)[C@H]2O)[C@@H](C)SCCOCCSSCCOCCSCC(=O)N[C@@H](CO)[C@H](O)c2ccc([N+](=O)[O-])cc2)N(C)C1,0.6 µg/mL,2.3 µg/mL,150 µg/mL,4.74,< 0.3 µg/mL,4.7 µg/mL,< 0.3 µg/mL,> 150 µg/mL,4.7 µg/mL,2 µg/mL,2.3 µg/mL,> 128 µg/mL,18.8 µg/mL,,,
CCC[C@@H]1C[C@@H](C(=O)N[C@H]([C@H]2O[C@H](SC)[C@H](O)[C@@H](O)[C@H]2O)[C@@H](C)SCCOCCSCC(=O)N[C@H](CO)[C@H](O)c2ccc([N+](=O)[O-])cc2)N(C)C1,18.8 µg/mL,18.8 µg/mL,75 µg/mL,4.83,2.3 µg/mL,75 µg/mL,18.8 µg/mL,> 150 µg/mL,9.4 µg/mL,4 µg/mL,18.8 µg/mL,> 128 µg/mL,> 150 µg/mL,,,
NC[C@H]1O[C@H](O[C@H]2[C@H](O)[C@@H](O[C@@H]3O[C@H](CSCCOCCSSCCOCCSCC(=O)N[C@H](CO)[C@H](O)c4ccc([N+](=O)[O-])cc4)[C@@H](O)[C@H](N)[C@H]3O)[C@H](N)C[C@@H]2N)[C@H](N)C[C@@H]1O,150 µg/mL,150 µg/mL,37.5 µg/mL,6.00,75 µg/mL,18.8 µg/mL,9.4 µg/mL,150 µg/mL,4.7 µg/mL,16 µg/mL,4.7 µg/mL,16 µg/mL,4.7 µg/mL,1.6,1.4,2.6
O=C(CSCCOCCSSCCOCCSCC(=O)N[C@H](CO)[C@H](O)c1ccc([N+](=O)[O-])cc1)N[C@H](CO)[C@H](O)c1ccc([N+](=O)[O-])cc1,0.6 µg/mL,75 µg/mL,150 µg/mL,4.59,75 µg/mL,9.4 µg/mL,> 150 µg/mL,> 150 µg/mL,18.8 µg/mL,> 64 µg/mL,150 µg/mL,> 128 µg/mL,> 150 µg/mL,,,
O=C(CSCCOCCSCC(=O)N[C@H](CO)[C@H](O)c1ccc([N+](=O)[O-])cc1)N[C@H](CO)[C@H](O)c1ccc([N+](=O)[O-])cc1,> 150 µg/mL,> 150 µg/mL,> 150 µg/mL,4.48,> 150 µg/mL,> 150 µg/mL,> 150 µg/mL,> 150 µg/mL,> 150 µg/mL,> 64 µg/mL,> 150 µg/mL,> 128 µg/mL,> 150 µg/mL,,,
CCC[C@@H]1C[C@@H](C(=O)N[C@H]([C@H]2O[C@H](SC)[C@H](O)[C@@H](O)[C@H]2O)[C@@H](C)SCCOCCSSCCOCCS[C@H](C)[C@H](NC(=O)[C@@H]2C[C@@H](CCC)CN2C)[C@H]2O[C@H](SC)[C@H](O)[C@@H](O)[C@H]2O)N(C)C1,0.6 µg/mL,2.3 µg/mL,37.5 µg/mL,5.21,2.3 µg/mL,4.7 µg/mL,0.6 µg/mL,> 150 µg/mL,9.4 µg/mL,1 µg/mL,2.3 µg/mL,> 128 µg/mL,18.8 µg/mL,,,
O=C(CSCCOCCS)N[C@H](CO)[C@H](O)c1ccc([N+](=O)[O-])cc1,> 150 µg/mL,150 µg/mL,> 150 µg/mL,4.31,150 µg/mL,> 150 µg/mL,> 150 µg/mL,> 150 µg/mL,37.5 µg/mL,> 128 µg/mL,> 150 µg/mL,128 µg/mL,> 150 µg/mL,,,
CCC[C@@H]1C[C@@H](C(=O)N[C@H]([C@H]2O[C@H](SC)[C@H](O)[C@@H](O)[C@H]2O)[C@@H](C)SCCOCCS)N(C)C1,4.7 µg/mL,9.4 µg/mL,75 µg/mL,< 4.00,2.3 µg/mL,37.5 µg/mL,1.2 µg/mL,> 150 µg/mL,37.5 µg/mL,4 µg/mL,9.4 µg/mL,2 µg/mL,75 µg/mL,,,
NC[C@H]1O[C@H](O[C@H]2[C@H](O)[C@@H](O[C@@H]3O[C@H](CSCCOCCS)[C@@H](O)[C@H](N)[C@H]3O)[C@H](N)C[C@@H]2N)[C@H](N)C[C@@H]1O,75 µg/mL,150 µg/mL,37.5 µg/mL,6.37,37.5 µg/mL,18.8 µg/mL,18.8 µg/mL,75 µg/mL,18.8 µg/mL,16 µg/mL,2.3 µg/mL,128 µg/mL,2.3 µg/mL,,,
O=C(N[C@H](CO)[C@H](O)c1ccc([N+](=O)[O-])cc1)C(Cl)Cl [CHLORAMPHENICOL],9.4 µg/mL,4.7 µg/mL,0.6 µg/mL,5.19,4.7 µg/mL,9.4 µg/mL,4.7 µg/mL,1.2 µg/mL,< 0.3 µg/mL,8 µg/mL,2.3 µg/mL,4 µg/mL,18.8 µg/mL,,,
CCC[C@@H]1C[C@@H](C(=O)N[C@@H]([C@H]2O[C@H](SC)[C@H](O)[C@@H](O)[C@H]2O)[C@H](C)Cl)N(C)C1 [CLINDAMYCIN],,,4.7 µg/mL,4.74,< 0.3 µg/mL,4.7 µg/mL,,> 150 µg/mL,2.3 µg/mL,1 µg/mL,,1 µg/mL,9.4 µg/mL,,,
NC[C@H]1O[C@H](O[C@H]2[C@H](O)[C@@H](O[C@H]3O[C@H](CO)[C@@H](O)[C@H](N)[C@H]3O)[C@H](N)C[C@@H]2N)[C@H](N)C[C@@H]1O [TOBRAMYCIN],37.5 µg/mL,75 µg/mL,18.8 µg/mL,7.82,9.4 µg/mL,18.8 µg/mL,9.4 µg/mL,9.4 µg/mL,9.4 µg/mL,0.3 µg/mL,2.3 µg/mL,64 µg/mL,0.6 µg/mL,,,
